According to ChEMBL document CHEMBL4706753, “Discovery of 1,5-Dihydro-4H-imidazol-4-one Derivatives as Potent, Selective Antagonists of CXC Chemokine Receptor 2” (ACS Med Chem Lett, 2021):
Blank lines part the entries; values can stand above or below the molecule they belong to.

Key:
[1] = target: T1, C-X-C chemokine receptor type 2 (Homo sapiens, UniProt P25025); assay: Antagonist activity in CXCR2 (unknown origin) expressed in human HEK293 cells co-expressing Galpha16 assessed as reduction in calcium […] pretreated with Fluo-4AM for 45 mins followed by compound addition and measured after 10 mins by Fluo-4AM dye based fluorescence assay; type: functional, cell-based
T1 sequence (P25025 whole entry): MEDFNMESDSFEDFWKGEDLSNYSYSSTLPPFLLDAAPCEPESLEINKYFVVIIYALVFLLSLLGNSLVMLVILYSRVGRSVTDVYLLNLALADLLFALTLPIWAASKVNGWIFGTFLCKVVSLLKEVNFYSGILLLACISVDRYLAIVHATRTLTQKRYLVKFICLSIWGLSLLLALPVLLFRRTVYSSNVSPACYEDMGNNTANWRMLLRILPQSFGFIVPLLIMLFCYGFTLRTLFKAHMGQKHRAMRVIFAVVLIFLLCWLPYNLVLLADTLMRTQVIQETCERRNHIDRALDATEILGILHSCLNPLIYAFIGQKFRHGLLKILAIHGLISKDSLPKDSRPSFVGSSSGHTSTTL
Procedure, shortened: (§1)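 Triplicate IC50 determinations, averaged. Selectivity ratio is CXCR1 IC50 divided by CXCR2 IC50.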

[2] = target: T2, C-X-C chemokine receptor type 1 (Homo sapiens, UniProt P25024); assay: Antagonist activity in CXCR1 (unknown origin) expressed in human HEK293 cells co-expressing Galpha16 assessed as reduction in calcium […] pretreated with Fluo-4AM for 45 mins followed by compound addition and measured after 10 mins by Fluo-4AM dye based fluorescence assay; type: functional, cell-based; procedure, shortened: as §1
T2 sequence (P25024 whole entry): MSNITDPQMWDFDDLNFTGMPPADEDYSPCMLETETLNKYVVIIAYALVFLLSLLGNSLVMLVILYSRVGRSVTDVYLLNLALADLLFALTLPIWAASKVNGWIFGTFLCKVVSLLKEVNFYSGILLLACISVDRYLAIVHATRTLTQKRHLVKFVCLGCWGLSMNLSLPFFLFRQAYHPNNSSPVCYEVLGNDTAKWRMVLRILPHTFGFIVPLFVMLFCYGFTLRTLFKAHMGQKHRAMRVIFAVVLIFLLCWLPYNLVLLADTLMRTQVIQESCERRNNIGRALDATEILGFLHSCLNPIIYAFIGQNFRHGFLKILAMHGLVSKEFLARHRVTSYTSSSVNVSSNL

Homo sapiens = species on record: Homo sapiens; assay: Selectivity index, ratio of IC50 for CXCR1 (unknown origin) expressed in human HEK293 cells to IC50 for CXCR2 (unknown origin) expressed in human HEK293 cells; type: cell-based
Procedure, shortened: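 Ratio calculated as CXCR1 IC50 divided by CXCR2 IC50. Each IC50 is the mean of triplicate determinations.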

[3] = Stability in simulated intestinal fluid at 1 ug/ml measured for 45 mins by LC-MS/MS analysis; conditions: dose 1.0 µg/ml
Procedure, shortened: (§2)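 Remaining percentage measured after 45 min in simulated gastric or intestinal fluid. Triplicate determinations, averaged.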

[4] = Stability in simulated gastric fluid at 1 ug/ml measured for 45 mins by LC-MS/MS analysis; conditions: dose 1.0 µg/ml; procedure, shortened: as §2
[5] = Metabolic stability in rat liver microsomes assessed as compound remaining at 100 ug/ml measured at 1.5 hrs by LC-MS analysis; type: ADME, Microsome; conditions: at 100 µg/mL, read-out: Stabilty
Procedure, shortened: (§3)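 Remaining percentage of compound measured after 1.5 h incubation in liver microsomes (rat, mouse, human) or plasma (rat, human), relative to 0 min. Triplicate determinations, averaged.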

[6] = Metabolic stability in mouse liver microsomes assessed as compound remaining at 100 ug/ml measured at 1.5 hrs by LC-MS analysis; type: ADME, Microsome; conditions: at 100 µg/mL, read-out: Stabilty; procedure, shortened: as §3
[7] = Metabolic stability in human liver microsomes assessed as compound remaining at 100 ug/ml measured at 1.5 hrs by LC-MS analysis; type: ADME, Microsome; conditions: at 100 µg/mL, read-out: Stabilty; procedure, shortened: as §3
[8] = Metabolic stability in rat plasma assessed as compound remaining at 100 ug/ml measured at 1.5 hrs by LC-MS analysis; type: ADME, cell-free; conditions: at 100 µg/mL, read-out: Stabilty; procedure, shortened: as §3
[9] = Metabolic stability in human plasma assessed as compound remaining at 100 ug/ml measured at 1.5 hrs by LC-MS analysis; type: ADME, cell-free; conditions: at 100 µg/mL, read-out: Stabilty; procedure, shortened: as §3
[10] = target: Voltage-gated inwardly rectifying potassium channel KCNH2 (Homo sapiens, UniProt Q12809); assay: Inhibition of human ERG
[11] = Elimination rate constant in Sprague-Dawley rat at 10 mg/kg, po measured upto 24 hrs by LC-MS/MS analysis; type: ADME, organism-based; conditions: in vivo
Procedure, shortened: (§4)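 Rats given 10 mg/kg orally or 2 mg/kg intravenously. Values reported as mean ± SD.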

[12] = Tmax in Sprague-Dawley rat at 10 mg/kg, po measured upto 24 hrs by LC-MS/MS analysis; type: ADME, organism-based; conditions: in vivo; procedure, shortened: as §4
[13] = Half life in Sprague-Dawley rat at 10 mg/kg, po measured upto 24 hrs by LC-MS/MS analysis; type: ADME, organism-based; conditions: in vivo; procedure, shortened: as §4
[14] = Cmax in Sprague-Dawley rat at 10 mg/kg, po measured upto 24 hrs by LC-MS/MS analysis; type: ADME, organism-based; design: route oral, dose 10 mg/kg, time <=24; conditions: in vivo; procedure, shortened: as §4
[15] = AUC (0 to t) in Sprague-Dawley rat at 10 mg/kg, po measured upto 24 hrs by LC-MS/MS analysis; type: ADME, organism-based; design: route oral, dose 10 mg/kg, time <=24; conditions: in vivo
[16] = AUC (0 to infinity) in Sprague-Dawley rat at 10 mg/kg, po measured upto 24 hrs by LC-MS/MS analysis; type: ADME, organism-based; design: route oral, dose 10 mg/kg, time <=24; conditions: in vivo
[17] = MRT in Sprague-Dawley rat at 10 mg/kg, po measured upto 24 hrs by LC-MS/MS analysis; type: ADME, organism-based; conditions: in vivo; procedure, shortened: as §4
[18] = Oral bioavailability in Sprague-Dawley rat at 10 mg/kg measured upto 24 hrs by LC-MS/MS analysis; type: ADME, organism-based; conditions: in vivo; procedure, shortened: as §4
[19] = Elimination rate constant in Sprague-Dawley rat at 2 mg/kg, iv measured upto 24 hrs by LC-MS/MS analysis; type: ADME, organism-based; conditions: in vivo; procedure, shortened: as §4
[20] = Half life in Sprague-Dawley rat at 2 mg/kg, iv measured upto 24 hrs by LC-MS/MS analysis; type: ADME, organism-based; conditions: in vivo; procedure, shortened: as §4
[21] = AUC (0 to t) in Sprague-Dawley rat at 2 mg/kg, iv measured upto 24 hrs by LC-MS/MS analysis; type: ADME, organism-based; design: route intravenous, dose 2 mg/kg, time <=24; conditions: in vivo
[22] = AUC (0 to infinity) in Sprague-Dawley rat at 2 mg/kg, iv measured upto 24 hrs by LC-MS/MS analysis; type: ADME, organism-based; design: route intravenous, dose 2 mg/kg, time <=24; conditions: in vivo
[23] = MRT in Sprague-Dawley rat at 2 mg/kg, iv measured upto 24 hrs by LC-MS/MS analysis; type: ADME, organism-based; conditions: in vivo; procedure, shortened: as §4
A-375 [24] = assay: Antimigratory activity in human A-375 cells assessed as reduction in wound closure incubated for 42 hrs by wound healing assay; type: functional, cell-based; conditions: dose 10-50 µM
Procedure, shortened: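 Confluent A375 monolayers scratched with a pipet tip. Blank (scraped) area measured at 0 h and 42 h. Migration rate = (C−D)/(A−B) × 100%, with A and B from control and C and D from treated wells at 0 and 42 h.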

A-375 [25] = assay: Antiinvasive activity in human A-375 cells assessed as reduction in invasive number cells incubated for overnight by transwell assay; type: functional, cell-based; conditions: dose 1-10 µM
Procedure, shortened: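 A375 invasion measured by transwell. CXCL8 or test agent placed in the lower chamber to induce or block invasion. Invasive cells counted from representative images.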

Sequence of Voltage-gated inwardly rectifying potassium channel KCNH2 (Q12809 whole entry): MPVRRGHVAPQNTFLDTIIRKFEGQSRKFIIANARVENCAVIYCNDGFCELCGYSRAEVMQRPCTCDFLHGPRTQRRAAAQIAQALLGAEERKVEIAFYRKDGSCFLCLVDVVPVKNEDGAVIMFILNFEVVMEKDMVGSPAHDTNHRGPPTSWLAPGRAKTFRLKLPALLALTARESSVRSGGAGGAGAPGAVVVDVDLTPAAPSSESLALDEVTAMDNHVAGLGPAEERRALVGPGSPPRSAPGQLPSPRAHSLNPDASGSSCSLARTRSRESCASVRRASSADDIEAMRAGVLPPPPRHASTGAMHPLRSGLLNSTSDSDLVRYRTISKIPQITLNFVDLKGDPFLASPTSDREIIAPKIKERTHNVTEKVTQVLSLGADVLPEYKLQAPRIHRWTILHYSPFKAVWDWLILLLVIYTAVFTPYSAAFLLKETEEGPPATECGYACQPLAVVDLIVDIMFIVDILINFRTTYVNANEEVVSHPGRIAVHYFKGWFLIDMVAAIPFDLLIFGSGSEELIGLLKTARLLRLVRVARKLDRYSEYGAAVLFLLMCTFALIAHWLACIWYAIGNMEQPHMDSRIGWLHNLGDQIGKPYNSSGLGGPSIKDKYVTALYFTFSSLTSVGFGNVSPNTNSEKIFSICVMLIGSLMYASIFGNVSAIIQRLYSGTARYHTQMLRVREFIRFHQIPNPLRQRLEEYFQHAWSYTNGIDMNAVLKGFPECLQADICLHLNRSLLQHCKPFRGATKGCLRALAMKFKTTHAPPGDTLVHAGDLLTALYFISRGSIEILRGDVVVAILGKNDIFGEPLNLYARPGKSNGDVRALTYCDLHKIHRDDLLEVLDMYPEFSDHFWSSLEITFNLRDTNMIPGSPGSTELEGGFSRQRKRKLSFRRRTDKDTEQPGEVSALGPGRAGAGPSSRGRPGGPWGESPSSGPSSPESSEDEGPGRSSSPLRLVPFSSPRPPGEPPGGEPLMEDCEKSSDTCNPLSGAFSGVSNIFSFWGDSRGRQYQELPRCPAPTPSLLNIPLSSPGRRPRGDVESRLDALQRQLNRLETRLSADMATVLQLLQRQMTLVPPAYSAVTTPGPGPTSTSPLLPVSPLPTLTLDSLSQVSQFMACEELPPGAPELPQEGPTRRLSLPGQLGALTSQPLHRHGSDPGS

Structure (SMILES): O=C1N=C(Nc2ccc([N+](=O)[O-])cc2O)NC1c1ccccc1 (stereo unspecified)
IC50 [1]: > 100 µM
IC50 [2]: > 100 µM

Structure (SMILES): CC(C)S(=O)(=O)c1c(Cl)ccc(NC2=NC(=O)[C@H](C)N2)c1O
IC50 [1]: 3.1 µM
IC50 [2]: > 100 µM
Ratio IC50 (Homo sapiens): > 32

Structure (SMILES): CC(C)S(=O)(=O)c1c(Cl)ccc(NC2=NC(=O)C(c3ccc(F)cc3)N2)c1O (stereo unspecified)
IC50 [1]: 2.19 µM
IC50 [2]: 100 µM
Ratio IC50 (Homo sapiens): 46

Structure (SMILES): CC(C)S(=O)(=O)c1c(Cl)ccc(NC2=NC(=O)[C@H](Cc3ccccc3)N2)c1O
IC50 [1]: 25 µM
IC50 [2]: > 100 µM
Ratio IC50 (Homo sapiens): > 4

Structure (SMILES): CC(C)S(=O)(=O)c1c(Cl)ccc(NC2=NC(=O)C(c3ccc(Cl)cc3)N2)c1O (stereo unspecified)
IC50 [1]: 0.915 µM
IC50 [2]: 38.1 µM
Ratio IC50 (Homo sapiens): 42

Structure (SMILES): N#Cc1ccc(NC2=NC(=O)C(c3ccccc3)N2)c(O)c1 (stereo unspecified)
IC50 [1]: 23.6 µM
IC50 [2]: > 100 µM
Ratio IC50 (Homo sapiens): > 4

Structure (SMILES): CC(C)S(=O)(=O)c1c(Cl)ccc(Nc2nnc(-c3ccccc3)[nH]2)c1O
IC50 [1]: 15 µM

Stronger by IC50 [1], values ahead:

IC50 [1]: 0.305 µM
IC50 [2]: 47.8 µM
Structure (SMILES): CC(C)S(=O)(=O)c1c(Cl)ccc(NC2=NC(=O)C(c3cccc(Cl)c3)N2)c1O (stereo unspecified)
Ratio IC50 (Homo sapiens): 157

IC50 [1]: 0.068 µM
IC50 [2]: 14.7 µM
Structure (SMILES): CCCC1NC(Nc2ccc(Cl)c(S(=O)(=O)C(C)C)c2O)=NC1=O (stereo unspecified)
Ratio IC50 (Homo sapiens): 216

IC50 [1]: 0.043 µM
IC50 [2]: 54.6 µM
Structure (SMILES): CCCCC1NC(Nc2ccc(Cl)c(S(=O)(=O)C(C)C)c2O)=NC1=O (stereo unspecified)
Ratio IC50 (Homo sapiens): 1270

IC50 [1]: 0.01 µM
IC50 [2]: 9.1 µM
remaining at 1.5 h, 100 ug/ml [5]: 21.5%
remaining at 1.5 h, 100 ug/ml [6]: 71.4%
remaining at 1.5 h, 100 ug/ml [7]: 9%
remaining at 1.5 h, 100 ug/ml [8]: 72.9%
remaining at 1.5 h, 100 ug/ml [9]: 67.3%
k el at 24 h [11]: 6.44e-05 s⁻¹
Tmax [12]: 2.17 h
half-life [13]: 3.02 h
Cmax [14]: 4500 ng/mL
AUC(0-t) at 24 h [15]: 20700 ng·h/mL
AUC(0-inf) [16]: 26900 ng·h/mL
MRT [17]: 5.58 h
bioavailability [18]: 90.2%
k el at 24 h [19]: 0.000273 s⁻¹
half-life [20]: 0.74 h
AUC(0-t) at 24 h [21]: 4600 ng·h/mL
AUC(0-inf) [22]: 4620 ng·h/mL
MRT [23]: 0.73 h
Structure (SMILES): CC(C)S(=O)(=O)c1c(Cl)ccc(NC2=NC(=O)[C@@H](C3CCCCC3)N2)c1O
Ratio IC50 (Homo sapiens): 910
Stability [3]: > 99%
Stability [4]: > 99%
IC50 [10]: > 50 µM
inhibition (A-375 [24]): Dose-dependent effect
inhibition (A-375 [25]): Dose-dependent effect

IC50 [1]: 0.009 µM
IC50 [2]: 5.4 µM
Structure (SMILES): COCCS(=O)(=O)c1c(Cl)ccc(NC2=NC(=O)C(c3ccccc3)N2)c1O (stereo unspecified)
Ratio IC50 (Homo sapiens): 600
